# Results taken from ChEMBL document CHEMBL1811814, “Synthesis and evaluation of indole, pyrazole, chromone and pyrimidine based conjugates for tumor growth inhibitory activities--development of highly efficacious cytotoxic agents” (Eur J Med Chem, 2010).
# How the values were obtained:
# Type in all cases: functional
# SK-MEL-28 [1] = assay: Growth inhibition of human SK-MEL-28 cells; settings: for CC50: read-out: LC50 (the source's name)
# A498 = assay: Growth inhibition of human A498 cells; settings: for CC50: read-out: LC50 (the source's name)
# MCF7 = assay: Growth inhibition of human MCF7 cells; settings: for CC50: read-out: LC50 (the source's name)
# BT-549 = assay: Growth inhibition of human BT549 cells; settings: for CC50: read-out: LC50 (the source's name)
# T47D = assay: Growth inhibition of human T47D cells; settings: for CC50: read-out: LC50 (the source's name)
# SK-MEL-28 [2] = assay: Growth inhibition of human SK-MEL-28 cells assessed tumor cell growth at 10^-5 M; design: scale not given: the % may be the effect or the level left
# In short: (§1)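 NCI 60-human-tumor-cell-line panel screen. Each compound was tested at a single concentration of 10^-5 M, and percent growth of tumor cells was recorded for each cell line. Growth inhibition was expressed from these percent-growth values.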
# UACC-62 = assay: Growth inhibition of human UACC62 cells assessed tumor cell growth at 10^-5 M; design: scale not given: the % may be the effect or the level left
# In short: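 Single-dose screen at 10^-5 M across the 60 human tumor cell line panel, run to NCI standards. The value is the percent growth of each cell line in the presence of compound. Compounds active at this dose moved on to five-concentration testing (10^-4 to 10^-8 M).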
# NCI/ADR-RES = assay: Growth inhibition of human NCI/ADR-RES cells assessed tumor cell growth at 10^-5 M; design: scale not given: the % may be the effect or the level left; in short: as §1
# 786-0 = assay: Growth inhibition of human 786-0 cells assessed tumor cell growth at 10^-5 M; design: scale not given: the % may be the effect or the level left; in short: as §1
# HOP-92 = assay: Growth inhibition of human HOP92 cells; settings: for CC50: read-out: LC50 (the source's name)
# NCI-H460 = assay: Growth inhibition of human NCI-H460 cells; settings: for CC50: read-out: LC50 (the source's name)
# HOP-62 = assay: Growth inhibition of human HOP62 cells; settings: for CC50: read-out: LC50 (the source's name)
smiles,measurement,setting,value
O=C1/C(=C\c2coc3ccccc3c2=O)c2ccccc2N1c1c(Cl)cccc1Cl,GI50,SK-MEL-28 [1],3.8 µM
same,CC50,SK-MEL-28 [1],> 100 µM
same,GI50,A498,4.3 µM
same,CC50,A498,> 100 µM
same,GI50,MCF7,3.2 µM
same,CC50,MCF7,> 100 µM
same,GI50,BT-549,2.8 µM
same,CC50,BT-549,> 100 µM
same,GI50,T47D,3 µM
same,CC50,T47D,> 100 µM
same,Activity,SK-MEL-28 [2],47.32%
same,Activity,UACC-62,36.62%
same,Activity,NCI/ADR-RES,36.14%
same,Activity,786-0,27.05%
same,GI50,HOP-92,4.7 µM
same,CC50,HOP-92,> 100 µM
same,GI50,NCI-H460,2 µM
same,CC50,NCI-H460,> 100 µM
O=C1Nc2ccccc2/C1=C/c1cn(C(=O)c2c(Cl)cccc2Cl)c2ccccc12,GI50,A498,1.2 µM
same,CC50,A498,21.8 µM
same,GI50,BT-549,2.4 µM
same,CC50,BT-549,37.1 µM
same,GI50,T47D,4.1 µM
same,CC50,T47D,> 100 µM
same,Activity,SK-MEL-28 [2],81.4%
same,Activity,UACC-62,36.7%
same,Activity,NCI/ADR-RES,57.7%
same,Activity,786-0,57%
same,GI50,HOP-62,12.8 µM
same,CC50,HOP-62,> 100 µM
same,GI50,HOP-92,1.5 µM
same,CC50,HOP-92,> 100 µM
same,GI50,NCI-H460,1.9 µM
same,CC50,NCI-H460,7.9 µM
CC1=NN(c2cccc(Cl)c2)C(=O)/C1=C\C=C\c1ccccc1,GI50,SK-MEL-28 [1],2 µM
same,CC50,SK-MEL-28 [1],8.9 µM
same,GI50,A498,17.7 µM
same,CC50,A498,> 100 µM
same,GI50,MCF7,1.1 µM
same,CC50,MCF7,> 100 µM
same,GI50,BT-549,1.6 µM
same,CC50,BT-549,6.1 µM
same,GI50,T47D,2.2 µM
same,CC50,T47D,> 100 µM
same,Activity,SK-MEL-28 [2],-76.48%
same,Activity,UACC-62,28.21%
same,Activity,NCI/ADR-RES,-17.49%
same,Activity,786-0,35.48%
same,GI50,HOP-62,3.1 µM
same,CC50,HOP-62,57.5 µM
same,GI50,HOP-92,4.6 µM
same,CC50,HOP-92,> 100 µM
same,GI50,NCI-H460,1.6 µM
same,CC50,NCI-H460,6.4 µM
CC1=NN(c2cccc(Cl)c2)C(=O)/C1=C\c1c(O)ccc2ccccc12,GI50,A498,> 100 µM
same,CC50,A498,> 100 µM
same,GI50,BT-549,27.5 µM
same,CC50,BT-549,> 100 µM
same,GI50,T47D,> 100 µM
same,CC50,T47D,> 100 µM
same,Activity,SK-MEL-28 [2],35.25%
same,Activity,UACC-62,82.71%
same,Activity,NCI/ADR-RES,75.31%
same,Activity,786-0,-46.85%
same,GI50,HOP-62,31.6 µM
same,CC50,HOP-62,> 100 µM
same,GI50,NCI-H460,> 100 µM
same,CC50,NCI-H460,> 100 µM
O=C1/C(=C\c2ccccn2)c2ccccc2N1c1c(Cl)cccc1Cl,GI50,A498,2.9 µM
same,CC50,A498,72.4 µM
same,GI50,BT-549,2.4 µM
same,CC50,BT-549,23.4 µM
same,GI50,T47D,2.3 µM
same,CC50,T47D,> 100 µM
same,Activity,SK-MEL-28 [2],-10.05%
same,Activity,UACC-62,24.91%
same,Activity,NCI/ADR-RES,-26.73%
same,Activity,786-0,-81.44%
same,GI50,HOP-62,2.3 µM
same,CC50,HOP-62,89.1 µM
same,GI50,NCI-H460,1.8 µM
same,CC50,NCI-H460,7 µM
